In ChEMBL document CHEMBL1124759, “Fluoronaphthyridines and quinolones as antibacterial agents. 2. Synthesis and structure-activity relationships of new 1-tert-butyl 7-substituted derivatives” (J Med Chem, 1990):
In brackets after ≈: the same amount, converted by molar mass. Each block holds one compound with its values, some of them ahead of it.

Experiments:
[1] = system: Enterococcus faecalis; test: In vitro minimum inhibitory concentration (MIC) against Enterococcus faecalis A 9808 at 37 degrees C for 18 h.; assay type: functional
How it was run: (§1)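 Two-fold serial broth dilution in nutrient broth. Inoculum adjusted to 10^6 cfu/mL. Compounds tested from 0.0005 to 250 µg/mL.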

[2] = system: Escherichia coli; test: In vitro minimum inhibitory concentration (MIC) against Escherichia coli A 15119 at 37 degrees Celsius for 18 h.; assay type: functional; how it was run: as §1
[3] = system: Enterococcus faecium; test: In vitro minimum inhibitory concentration (MIC) against Enterococcus faecium A 24885 at 37 degrees C for 18 h.; assay type: functional; how it was run: as §1
[4] = system: Klebsiella pneumoniae; test: In vitro minimum inhibitory concentration (MIC) against Klebsiella pneumoniae A 9664 at 37 degrees C for 18 h.; assay type: functional; how it was run: as §1
[5] = system: Morganella morganii; test: In vitro minimum inhibitory concentration (MIC) against Morganella morganii A 15153 at 37 degrees C for 18 h.; assay type: functional; how it was run: as §1
[6] = system: Pseudomonas aeruginosa; test: In vitro minimum inhibitory concentration (MIC) against Pseudomonas aeruginosa A 9843 at 37 degree C for 18 h; assay type: functional; how it was run: as §1
[7] = system: Staphylococcus aureus; test: In vitro minimum inhibitory concentration (MIC) against Staphylococcus aureus Smith A 9537 at 37 degrees C for 18 hr; assay type: functional; how it was run: as §1
[8] = system: Serratia marcescens; test: In vitro minimum inhibitory concentration (MIC) against Serratia marcescens A 20019 at 37 degrees C for 18 hr; assay type: functional; how it was run: as §1
[9] = system: Enterobacter cloacae; test: In vitro minimum inhibitory concentration (MIC) against Enterobacter cloacae A 9656 at 37 degrees C for 18 h.; assay type: functional
[10] = system: Escherichia coli; test: In vitro minimum inhibitory concentration (MIC) against Escherichia coli A 15119 at 37 degrees C for 18 h.; assay type: functional; how it was run: as §1
[11] = system: Escherichia coli; test: Efficacy on systematic infections against Escherichia coli A 15119 after oral administration in mice; assay type: functional; settings: read-out: PD50
How it was run: (§2)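 Mice given compound orally after lethal systemic infection. Read-out is the oral dose protecting 50% of mice from death (PD50), reported in mg/kg.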

[12] = system: Klebsiella pneumoniae; test: Efficacy on systematic infections against Klebsiella pneumoniae A 9664 after oral administration in mice; assay type: functional; settings: read-out: PD50; how it was run: as §2
[13] = system: Klebsiella pneumoniae; test: In vitro minimum inhibitory concentration (MIC) against Klebsiella pneumoniae A 9664 at 37 degrees Celsius for 18 h.; assay type: functional; how it was run: as §1
[14] = system: Pseudomonas aeruginosa; test: Efficacy on systematic infections against Pseudomonas aeruginosa A 9843 after oral administration in mice; assay type: functional; settings: read-out: PD50; how it was run: as §2
[15] = system: Staphylococcus aureus; test: Efficacy on systematic infections against Staphylococcus aureus A 9537 after oral administration in mice; assay type: functional; settings: read-out: PD50; how it was run: as §2
[16] = system: Pseudomonas aeruginosa; test: In vitro minimum inhibitory concentration (MIC) against Pseudomonas aeruginosa A 9843 at 37 degrees Celsius for 18 h; assay type: functional; how it was run: as §1
[17] = (§3) Tested for aqueous solubility; assay type: physicochemical; settings: aqueous medium; read-out: S
How it was run: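 An excess of solid was shaken overnight in water for injection at isoelectric pH. The mixture was filtered, and the filtrate was diluted and quantified by HPLC with UV detection.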

[18] = system: Klebsiella pneumoniae; test: In vitro minimum inhibitory concentration (MIC) […] A 9664 at 37 degrees Celsius for 18 h.; assay type: functional; how it was run: as §1
[19] = as §3; settings: aqueous medium
[20] = system: Klebsiella pneumoniae; test: In vitro minimum inhibitory concentration (MIC) against Klebsiella pneumoniae A 9664 at 37 degrees C for 18 h; assay type: functional; how it was run: as §1
[21] = system: Mus musculus; test: Dose to protect 50% of mice from lethal infection after intravenous administration; assay type: functional
[22] = system: Mus musculus; test: Dose to protect 50% of mice from lethal infection after peroral administration.; assay type: functional; settings: po; how it was run: as §2
[23] = species on record: Canis familiaris; settings: dog, in vivo, po, 25 mg/kg
[24] = system: Canis familiaris; test: in vivo; settings: dog, po, 25 mg/kg
[25] = system: Canis familiaris; test: in vivo; settings: dog, po, 25 mg/kg; remark: listed apart in the source
[26] = in vivo; settings: dog, urine, po, 25 mg/kg
[27] = system: Staphylococcus aureus; test: Efficacy on systematic infections against Staphylococcus aureus Smith A 9537 after oral administration in mice; assay type: functional; settings: read-out: PD50; how it was run: as §2

Compound: CC(C)(C)n1cc(C(=O)O)c(=O)c2cc(F)c(N3C[C@@H](N)[C@@H](F)C3)nc21.CS(=O)(=O)O
MIC [1]: 0.5 µg/mL | MIC [2]: 0.25 µg/mL | MIC [3]: 4 µg/mL | MIC [4]: 0.06 µg/mL | MIC [5]: 0.5 µg/mL | MIC [6]: 2 µg/mL | MIC [7]: 0.015 µg/mL | MIC [8]: 0.5 µg/mL | MIC [9]: 0.25 µg/mL

Compound: CS(=O)(=O)O.C[C@H]1CN(c2nc3c(cc2F)c(=O)c(C(=O)O)cn3C(C)(C)C)C[C@@H]1N
MIC [1]: 0.06 µg/mL | MIC [10]: 0.015 µg/mL | MIC [3]: 0.5 µg/mL | ED50 [11]: 2.4 mg/kg | ED50 [12]: 6.3 mg/kg | MIC [13]: 0.06 µg/mL | MIC [5]: 0.13 µg/mL | MIC [6]: 0.25 µg/mL | ED50 [14]: 6.3 mg/kg | ED50 [15]: 1.6 mg/kg | MIC [7]: 0.008 µg/mL | MIC [8]: 0.13 µg/mL | MIC [9]: 0.015 µg/mL

MIC [1]: 2 µg/mL (≈ 5.12 µM) | MIC [10]: 0.13 µg/mL (≈ 0.333 µM) | MIC [3]: 8 µg/mL (≈ 20.5 µM) | MIC [4]: 0.25 µg/mL (≈ 0.64 µM) | MIC [5]: 1 µg/mL (≈ 2.56 µM) | MIC [16]: 2 µg/mL (≈ 5.12 µM) | MIC [7]: 0.13 µg/mL (≈ 0.333 µM) | MIC [8]: 1 µg/mL (≈ 2.56 µM) | MIC [9]: 0.25 µg/mL (≈ 0.64 µM)
Compound: CCNCC1CCN(c2nc3c(cc2F)c(=O)c(C(=O)O)cn3C(C)(C)C)C1 (centres undefined)

Compound: CC(C)(C)n1cc(C(=O)O)c(=O)c2cc(F)c(N3C[C@H]4C[C@@H]3CN4)cc21.CS(=O)(=O)O
solubility [17]: 230 µg/mL | MIC [1]: 2 µg/mL | MIC [10]: 0.5 µg/mL | MIC [3]: 4 µg/mL | MIC [5]: 2 µg/mL | MIC [6]: 0.5 µg/mL | MIC [7]: 0.5 µg/mL | MIC [8]: 0.25 µg/mL | MIC [9]: 0.25 µg/mL | MIC [18]: 0.13 µg/mL

MIC [1]: 2 µg/mL | MIC [2]: 0.5 µg/mL | MIC [3]: 8 µg/mL | MIC [4]: 0.13 µg/mL | MIC [5]: 1 µg/mL | MIC [6]: 4 µg/mL | MIC [7]: 0.13 µg/mL | MIC [8]: 0.5 µg/mL | MIC [9]: 0.13 µg/mL
Compound: CN1C2CCC1CN(c1cc3c(cc1F)c(=O)c(C(=O)O)cn3C(C)(C)C)C2.Cl

Compound: CC(C)(C)n1cc(C(=O)O)c(=O)c2cc(F)c(N3C[C@H]4C[C@@H]3CN4)nc21
solubility [19]: 80 µg/mL (≈ 222 µM) | MIC [1]: 0.13 µg/mL (≈ 0.361 µM) | MIC [10]: 0.06 µg/mL (≈ 0.166 µM) | MIC [3]: 1 µg/mL (≈ 2.77 µM) | ED50 [11]: 1.8 mg/kg | ED50 [12]: 4.9 mg/kg | MIC [20]: 0.06 µg/mL (≈ 0.166 µM) | MIC [5]: 0.25 µg/mL (≈ 0.694 µM) | LD50 [21]: 303 mg/kg | LD50 [22]: 5000 mg/kg | MIC [6]: 0.25 µg/mL (≈ 0.694 µM) | ED50 [14]: 4.7 mg/kg | ED50 [15]: 1.6 mg/kg | MIC [7]: 0.06 µg/mL (≈ 0.166 µM) | MIC [8]: 0.06 µg/mL (≈ 0.166 µM) | MIC [9]: 0.06 µg/mL (≈ 0.166 µM) | AUC [23]: 55000 ng·h/mL | Cmax [24]: 5600 ng/mL | half-life [25]: 4.5 h | dose excreted [26]: 20%

Compound: O=C(O)c1cn(C2CC2)c2cc(N3CCNCC3)c(F)cc2c1=O [CIPROFLOXACIN]
MIC [1]: 0.5 µg/mL (≈ 1.51 µM) | MIC [3]: 4 µg/mL (≈ 12.1 µM) | ED50 [11]: 1 mg/kg | ED50 [12]: 1.5 mg/kg | MIC [4]: 0.03 µg/mL (≈ 0.0905 µM) | MIC [5]: 0.015 µg/mL (≈ 0.0453 µM) | MIC [6]: 0.13 µg/mL (≈ 0.392 µM) | ED50 [14]: 2.6 mg/kg | ED50 [27]: 3.4 mg/kg | MIC [7]: 0.13 µg/mL (≈ 0.392 µM) | MIC [8]: 0.3 µg/mL (≈ 0.905 µM)

Compound: CCn1cc(C(=O)O)c(=O)c2cc(F)c(N3CCNCC3)cc21 [NORFLOXACIN]
MIC [1]: 4 µg/mL (≈ 12.5 µM) | MIC [10]: 0.13 µg/mL (≈ 0.407 µM) | MIC [3]: 8 µg/mL (≈ 25.1 µM) | ED50 [11]: 13 mg/kg | ED50 [12]: 8 mg/kg | MIC [4]: 0.03 µg/mL (≈ 0.0939 µM) | MIC [5]: 0.015 µg/mL (≈ 0.047 µM) | MIC [6]: 0.5 µg/mL (≈ 1.57 µM) | ED50 [14]: 12.6 mg/kg | ED50 [27]: 1.9 mg/kg | MIC [7]: 0.25 µg/mL (≈ 0.783 µM) | MIC [8]: 0.13 µg/mL (≈ 0.407 µM) | MIC [9]: 0.06 µg/mL (≈ 0.188 µM)
